Experimental data published in ChEMBL document CHEMBL1148681, “Synthesis and evaluation of (2-phenethyl-2H-1,2,3-triazol-4-yl)(phenyl)methanones as Kv1.5 channel blockers for the treatment of atrial fibrillation” (Bioorg Med Chem Lett, 2006).
Active and inactive are the calls of the source. No cut-off for these calls is given here.

How the values were obtained:
[1] = target: T1, Potassium voltage-gated channel subfamily A member 5 (Homo sapiens, UniProt P22460); test: Blockade of Kv1.5 channel expressed in LTK cells at 1 uM by patch clamp method; type: functional, cell-based
T1 sequence (P22460 whole entry): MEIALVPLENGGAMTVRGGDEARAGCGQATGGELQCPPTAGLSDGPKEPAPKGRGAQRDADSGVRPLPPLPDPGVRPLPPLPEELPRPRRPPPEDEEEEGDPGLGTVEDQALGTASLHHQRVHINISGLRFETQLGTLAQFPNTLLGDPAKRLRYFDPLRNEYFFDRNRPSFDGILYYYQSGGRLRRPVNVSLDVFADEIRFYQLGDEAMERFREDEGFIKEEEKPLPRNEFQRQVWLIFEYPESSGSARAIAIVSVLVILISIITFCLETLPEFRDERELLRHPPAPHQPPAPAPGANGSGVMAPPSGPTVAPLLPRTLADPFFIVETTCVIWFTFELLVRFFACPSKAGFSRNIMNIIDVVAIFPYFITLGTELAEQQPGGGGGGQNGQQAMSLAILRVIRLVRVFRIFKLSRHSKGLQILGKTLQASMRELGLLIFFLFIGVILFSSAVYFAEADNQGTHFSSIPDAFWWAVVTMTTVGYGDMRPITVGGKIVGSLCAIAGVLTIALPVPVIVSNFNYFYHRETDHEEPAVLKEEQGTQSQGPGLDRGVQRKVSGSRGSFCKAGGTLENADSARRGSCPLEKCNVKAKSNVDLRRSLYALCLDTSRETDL
Method in brief: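 Whole-cell patch clamp on Ltk- cells overexpressing Kv1.5, cultured 24–72 h and induced with dexamethasone for 24 h. Pipette solution was KCl/K2ATP/K4BAPTA/MgCl2/Hepes at pH 7.2; bath was NaCl/KCl/CaCl2/MgCl2/Hepes/glucose at pH 7.4. Cells were held at −70 mV and stepped to +60 mV for 1 s at 0.2 Hz. Current at pulse end was compared to control at 1 uM inhibitor.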

[2] = target: T1, Potassium voltage-gated channel subfamily A member 5; test: Blockade of Kv1.5 channel expressed in LTK cells by patch clamp method; type: functional, cell-based
Method in brief: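 Dexamethasone-induced (24 h) Ltk- cells expressing Kv1.5 were recorded by series-resistance-compensated whole-cell patch clamp, with 1 s steps from −70 to +60 mV at 0.2 Hz (pH 7.2 pipette, pH 7.4 bath). After control currents stabilized, inhibitor was perfused at rising concentrations, each to maximal block. IC50 was obtained by nonlinear regression.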

[3] = target: Voltage-gated inwardly rectifying potassium channel KCNH2 (Homo sapiens, UniProt Q12809); test: Inhibition of hERG; type: toxicity
Chain of Voltage-gated inwardly rectifying potassium channel KCNH2 (Q12809 whole entry): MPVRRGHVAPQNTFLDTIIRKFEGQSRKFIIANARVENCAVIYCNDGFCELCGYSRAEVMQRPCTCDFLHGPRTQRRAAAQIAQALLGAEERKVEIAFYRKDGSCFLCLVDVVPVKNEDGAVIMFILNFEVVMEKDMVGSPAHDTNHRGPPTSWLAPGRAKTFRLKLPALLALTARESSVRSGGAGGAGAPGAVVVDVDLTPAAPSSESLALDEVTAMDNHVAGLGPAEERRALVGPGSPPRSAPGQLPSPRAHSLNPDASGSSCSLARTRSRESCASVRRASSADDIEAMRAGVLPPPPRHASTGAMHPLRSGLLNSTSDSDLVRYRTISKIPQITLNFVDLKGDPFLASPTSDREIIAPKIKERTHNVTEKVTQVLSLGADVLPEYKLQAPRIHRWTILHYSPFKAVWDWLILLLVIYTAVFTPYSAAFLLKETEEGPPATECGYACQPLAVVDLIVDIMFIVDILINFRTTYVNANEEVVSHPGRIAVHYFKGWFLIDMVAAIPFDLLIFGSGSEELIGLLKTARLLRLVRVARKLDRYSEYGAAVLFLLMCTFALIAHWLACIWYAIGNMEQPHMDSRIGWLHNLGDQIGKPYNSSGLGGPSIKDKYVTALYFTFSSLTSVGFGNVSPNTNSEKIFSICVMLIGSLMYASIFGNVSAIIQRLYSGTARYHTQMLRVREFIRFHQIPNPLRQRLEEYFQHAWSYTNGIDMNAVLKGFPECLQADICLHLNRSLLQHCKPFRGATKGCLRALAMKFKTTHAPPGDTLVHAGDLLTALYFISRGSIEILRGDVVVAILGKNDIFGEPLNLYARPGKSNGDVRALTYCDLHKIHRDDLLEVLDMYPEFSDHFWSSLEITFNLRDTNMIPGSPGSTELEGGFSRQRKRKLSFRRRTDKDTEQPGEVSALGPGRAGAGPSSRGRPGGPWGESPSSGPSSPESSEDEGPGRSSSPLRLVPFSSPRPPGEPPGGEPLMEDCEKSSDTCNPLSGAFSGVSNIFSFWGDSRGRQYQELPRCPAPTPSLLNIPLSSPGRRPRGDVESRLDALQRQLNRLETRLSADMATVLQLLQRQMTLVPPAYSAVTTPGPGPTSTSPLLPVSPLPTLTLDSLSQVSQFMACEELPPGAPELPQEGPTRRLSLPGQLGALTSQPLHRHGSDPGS

[4] = target: Potassium voltage-gated channel subfamily A member 3 (Homo sapiens) (UniProt P22001); test: Inhibition of Kv1.3 channel
Chain of Potassium voltage-gated channel subfamily A member 3 (Homo sapiens) (P22001 whole entry): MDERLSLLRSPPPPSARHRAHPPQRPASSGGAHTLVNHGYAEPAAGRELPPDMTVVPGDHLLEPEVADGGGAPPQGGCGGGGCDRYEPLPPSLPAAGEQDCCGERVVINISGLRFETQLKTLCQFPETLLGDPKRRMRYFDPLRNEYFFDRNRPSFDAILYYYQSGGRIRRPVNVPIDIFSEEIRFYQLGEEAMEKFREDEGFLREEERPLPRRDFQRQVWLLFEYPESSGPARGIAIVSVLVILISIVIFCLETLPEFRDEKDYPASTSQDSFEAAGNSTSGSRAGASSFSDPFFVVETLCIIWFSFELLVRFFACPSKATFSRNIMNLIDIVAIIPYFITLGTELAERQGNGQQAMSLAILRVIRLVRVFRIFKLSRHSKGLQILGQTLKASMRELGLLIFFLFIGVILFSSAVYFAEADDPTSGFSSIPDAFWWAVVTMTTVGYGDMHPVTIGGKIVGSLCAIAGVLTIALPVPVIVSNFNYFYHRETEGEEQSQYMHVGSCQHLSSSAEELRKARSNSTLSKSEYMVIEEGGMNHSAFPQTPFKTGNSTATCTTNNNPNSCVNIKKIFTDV

[5] = target: Voltage-gated L-type calcium channel (Homo sapiens, UniProt Q13936+Q13698+Q01668+O60840); test: Inhibition of L type calcium channel; type: protein assay
Sus scrofa [6] = test: Increase in atrial effective refractory period in pig at 30 mg/kg after 15 mins; type: functional, Cardiac atrium
Sus scrofa [7] = test: Effect on ventricular effective refractory period in pig at 30 mg/kg after 15 mins; type: functional, organism-based; design: dose 30 mg/kg; settings: Cardiac ventricle

`COc1ccc(CCn2ncc(C(=O)c3ccc(OC)cc3)n2)cc1` gave an Activity [1] of 84%.

Compound `COc1ccc(CCn2ncc(C(=O)c3ccc(N(C)C)cc3OC)n2)cc1` has an Activity [1] of 0%.

In the case of `COc1ccc(CCn2ncc(C(=O)c3ccc(Cl)c(Cl)c3)n2)cc1`, the Activity [1] is reported as 88%.

Work on `COc1ccc(CCN2C(=O)CSC2c2ccc(C)c(C)c2)cc1` (configuration not stated) yielded an IC50 [2] of 137 nM.

In the case of `COc1ccc(CCn2ncc(C(=O)c3ccc(C)c(C)c3)n2)cc1`, the IC50 [2] is reported as 294 nM, the Activity [1] is reported as 90% and the Activity [3] is reported as > 50 µM. The Activity [4] was 10.1 µM, the Activity [5] was 26 µM and the Activity (Sus scrofa [6]) was 12%. The Activity (Sus scrofa [7]) was “inactive”.

In the case of `COc1ccc(CCn2cc(C(=O)c3ccc(C)c(C)c3)nn2)cc1`, the Activity [2] is reported as “inactive”.

For `CCc1ccc(C(=O)c2cnn(CCc3ccc(OC)cc3)n2)cc1`, the Activity [1] was 86%.

`COc1ccc(CCn2ncc(C(=O)c3ccc(Cl)cc3)n2)cc1` showed an Activity [1] of 85%.

Work on `COc1ccc(CCn2ncc(C(=O)c3ccc(C(C)C)cc3)n2)cc1` yielded an Activity [1] of 97%.

For `COc1ccc(CCn2ncc(C(=O)c3ccccc3Cl)n2)cc1`, the Activity [1] was 22%.

In the case of `COc1ccc(CCn2ncc(C(=O)c3ccc(N(C)C)cc3)n2)cc1`, the Activity [1] is reported as 99%.
